Compound activity deposited in PubChem by several laboratories.
Compounds with a hit are over-represented: about 3.6% of the library has one in this group of screens.
FGF22 binding: binders of recombinant human FGF22 by thermal shift; Q9HCT0; SYPRO orange fluorescence; percent of sucrose octasulfate shift, DMSO zero; activity (Tm shift, normalised), % at 9.99 µM; 340,000 tested, 1.5% active; AID 651658;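 active = mean Tm shift, scaled 0 neutral to 100 positive control, at about 1.3% or above, every replicate too, limit read from the data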
Target sequence (Q9HCT0 whole entry, looked up): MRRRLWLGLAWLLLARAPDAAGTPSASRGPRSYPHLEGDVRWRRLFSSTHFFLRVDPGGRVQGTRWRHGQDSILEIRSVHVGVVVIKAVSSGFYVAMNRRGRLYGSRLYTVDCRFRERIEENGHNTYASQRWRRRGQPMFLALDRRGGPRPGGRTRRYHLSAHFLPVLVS
EBNA-1 inhibitor: blocks EBNA-1 binding to DNA; AID 1950; 300,000 tested, 0.34% active; EBNA-1 DNA binding, fluorescence polarization; inhibition, % at 14.8 µM; in the data active = inhibition above about 28%
NR3A LBD binder: modulators (binders) of human NR3A ligand-binding domain; NR3A LBD differential scanning fluorimetry, Tm shift; 0% = protein alone, 100% = glycine-bound protein; Tm shift relative to glycine control, % at 25 µM; 340,000 tested, 2.5% active; AID 1259313;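 active = melting temperature shift of at least 10% of the positive control shift, at one fixed dose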
HCV NS3 hel inh: inhibitors of Hepatitis C virus NS3 helicase; NS3 helicase DNA unwinding, Cy5 molecular beacon fluorescence; inhibition, % at 10.9 µM; 290,000 tested, 0.56% active;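 active = inhibition above the mean of all tested compounds plus 3 SD, set per campaign, cut at about 35% in these data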;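 note: 0% = DMSO wells and 100% = thioflavine S control wells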
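Test system: hepatitis C virus NS3 helicase domain fragment enzyme. Also added: annealed dual-labelled DNA beacon duplex, ATP-started. Timing: 60 min unwinding reaction at 25 °C after ATP addition. Technique: Cy5 fluorescence. Measure: % inhibition of unwinding.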
DNA FID counter: displaces DNA intercalator in HCV helicase counter-screen. AID 1845. DNA fluorescent intercalator displacement, fluorescence. inhibition, % at 7.9 µM. 290,000 tested, 0.17% active; in the data active = inhibition above about 37%;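 note: 0% = vehicle and 100% = reference compound; higher means more ethidium bromide displaced from hairpin DNA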
ZTA counter: ZTA (EBV) inhibition in EBNA-1 counter-screen | P03206 | ZTA-DNA binding, fluorescence polarization | inhibition, % at 11 µM | 320,000 tested, 0.15% active; in the data active = inhibition above about 33%
Target sequence (P03206 whole entry, looked up): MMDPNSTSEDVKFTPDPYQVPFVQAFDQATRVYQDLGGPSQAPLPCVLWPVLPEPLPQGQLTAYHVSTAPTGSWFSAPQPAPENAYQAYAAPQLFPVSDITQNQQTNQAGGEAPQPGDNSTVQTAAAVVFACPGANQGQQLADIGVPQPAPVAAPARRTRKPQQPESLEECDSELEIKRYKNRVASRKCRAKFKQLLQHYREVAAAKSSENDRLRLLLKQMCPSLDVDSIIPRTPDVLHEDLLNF
* marks the source's active call; other numbers are inactive results; · = no result given.

SMILES	FGF22 binding	EBNA-1 inhibitor	NR3A LBD binder	HCV NS3 hel inh	DNA FID counter	ZTA counter
O=C(Nc1ccc(-c2nc3cc(Cl)ccc3c(=O)o2)cc1)c1ccco1	·	5	11*	7	-11	-21
C[C@H](CO)N1C[C@H](C)[C@H](CN(C)Cc2cccc(C(=O)O)c2)OCc2cn(nn2)CCCC1=O	1	·	·	·	·	·
CC(=O)N1C=CN(C(C)=O)C(c2cn(C)c3ccccc23)C1c1cn(C)c2ccccc12 (stereo unspecified)	·	-5	14*	-10	-25	-2
C=CCn1c(C)cc(C2=NNC(=Nc3ccc(C)cc3)SC2)c1C	43*	-19	1	5	-6	4
COc1ccccc1NC(=O)Nc1nc(CC(=O)Nc2ccc(OC)c(OC)c2)cs1	1	-13	17*	·	·	-7
CC(C)NC(=O)Nc1ccc2c(c1)C(=O)N([C@@H](C)CO)C[C@@H](C)[C@@H](CN(C)S(=O)(=O)c1ccc(Cl)cc1)OCCCC[C@@H](C)O2	0	·	·	·	·	·
Cc1ccc(S(=O)(=O)Nc2ccc3c(c2)C(=O)N([C@@H](C)CO)C[C@@H](C)[C@@H](CN(C)C(=O)Nc2ccc(C(F)(F)F)cc2)OCCCC[C@@H](C)O3)cc1	0	·	·	·	·	·
O=C(NC(=S)Nc1ccccc1)C1CCCCC1	0	-6	0	0	-14	5
CO[C@H]1CN(C)C(=O)c2ccc(NC(=O)c3nc4ccccc4s3)cc2OC[C@@H](C)N(Cc2cncnc2)C[C@@H]1C	0	·	·	·	·	·
O=C(Cc1cccs1)Nc1ccc(-c2nc3ccccc3[nH]2)cc1	·	3	32*	-8	2	-29
COc1ccc(C(=O)/C=C2/Sc3cc4c(cc3N2C)OCO4)cc1	1	5	-2	13	-25	24
O=[N+]([O-])c1ccc(S(=O)(=O)N2CCN(c3ccccn3)CC2)cc1	43*	·	·	·	·	·
Cc1cc(C)c(NC(=O)c2ccccc2CCc2ccccc2)c(C)c1	·	2	-4	-4	-5	-4
O=C(NNC(=O)c1cc(-c2ccc(Cl)c(Cl)c2)nc2ccccc12)Nc1ccccc1	·	16	29*	-7	-1	-5
COC(c1ccccc1)c1nnc(CCC(=O)NC2CCCCC2)o1 (stereo unspecified)	1	1	5	5	-9	-2
COC(=O)c1cn(-c2cccc(N)c2)nn1	0	·	·	·	·	·
CC(C)NC(=O)Nc1ccc2c(c1)C(=O)N([C@@H](C)CO)C[C@@H](C)[C@@H](CN(C)CC1CCCCC1)O2	0	·	·	·	·	·
C[C@H](CO)N1C[C@H](C)[C@@H](CN(C)C(=O)NC2CCCCC2)Oc2c(NC(=O)c3nc4ccccc4s3)cccc2C1=O	0	·	·	·	·	·
COc1cc(C(=O)Nc2ccc(O)cc2)ccc1OC(C)=O	·	10	32*	1	3	0
O=[N+]([O-])c1cccc(C=NN=C2c3ccccc3-c3ccccc32)c1	0	·	1	·	·	·
COc1ccc(NC(=O)Nc2ccc3c(c2)CC(=O)N([C@@H](C)CO)C[C@H](C)[C@@H](CN(C)C(=O)Nc2cccc4ccccc24)O3)cc1	0	·	·	·	·	·
Nc1nonc1-n1nnc(C(=O)N/N=C/c2ccc(OCc3ccc(F)cc3)cc2)c1COc1ccccc1	41	7	26*	-7	-1	-10
COc1ccc2oc(-c3ccc(NC(=O)c4ccc(N5CCOCC5)c([N+](=O)[O-])c4)cc3)nc2c1	·	-11	37*	-8	0	8
COc1ccc(-c2cc(=O)c3c(OC)c(OC)c(OC)c(OC)c3o2)cc1OC	0	10	-2	-4	-34	11
COc1ccccc1NC(=O)N[C@@H]1CC[C@@H](CCNS(=O)(=O)c2ccccc2)O[C@H]1CO	0	·	·	·	·	·
SMILES	FGF22 binding	EBNA-1 inhibitor	NR3A LBD binder	HCV NS3 hel inh	DNA FID counter	ZTA counter
CC(=O)c1ccc(-n2c(SCC(=O)c3c[nH]c4ccccc34)nc3ccccc3c2=O)cc1	0	24	16*	3	0	6
Fc1ccc(/C=C\c2nccc3c2[nH]c2ccccc23)cc1	0	-12	13*	-9	6	10
CC(C)NC(=O)Nc1cccc2c1O[C@@H](CN(C)Cc1ccc(-c3ccccc3)cc1)[C@@H](C)CN([C@H](C)CO)C2=O	0	·	·	·	·	·
O=C(COC(=O)C1=COCCO1)Nc1cccc(S(=O)(=O)N2CCOCC2)c1	0	-4	11*	5	-1	-3
S=c1[nH]c(-c2ccccc2)cs1	0	-3	2	15	-6	-25
O=C(O)c1cccc2cc(-c3ccccc3)oc(=O)c12	0	2	2	6	1	13
O=c1c2[nH]c3ccc(Br)cc3c2ncn1CCCn1ccnc1	·	-6	16*	-5	13	-18
CCOc1ccc(N/C=C/C(=O)c2ccc(OC)cc2)c([N+](=O)[O-])c1	·	-1	20*	1	2	2
Cc1cccc(CSc2nc(N)c(C#N)c(-c3cccs3)c2C#N)c1	·	15	13*	-9	10	1
COCC(=O)N1CC2(C1)CN(C(=O)Nc1ccccc1F)[C@@H](CO)c1c2c2ccc(OC)cc2n1C	0	·	·	·	·	·
COC(=O)C1CC(O)CN1C(=O)Nc1ccccc1 (stereo unspecified)	43*	-10	-1	11	-1	9
C/C(=N\NC(=O)COc1ccc(C(C)(C)C)cc1)c1ccc(N2CCOCC2)cc1	44*	-1	1	-1	-13	-13
CCCN1C(=O)S/C(=C/c2ccc(N3CCOCC3)o2)C1=O	0	-5	1	25	-20	3
COc1ccc(C(=O)NCc2nnc(SCC(=O)N3CCC(C)CC3)o2)cc1OC	·	-6	1	1	-15	5
COc1ccccc1S(=O)(=O)N1CC[C@@H]2[C@H]1c1cc(-c3ccccc3F)ccc1N[C@@H]2CO	0	·	·	·	·	·
CCOc1cc(C=C2C(=O)c3ccccc3C2=O)ccc1OCC(=O)Nc1ccc(C)cc1	·	9	14*	0	-2	-11
O=C(NNC(=O)c1ccc(Cl)cc1Cl)c1ccc2ccccc2c1	0	·	0	·	·	·
Cc1cc(C)c(O)c(-c2cc(C(=O)Nc3cccnc3)[nH]n2)c1	0	-5	7	-8	-15	3
O=C(N/N=C/c1ccc(OC(=O)c2ccccc2)c([N+](=O)[O-])c1)c1ccc(O)cc1	·	2	26*	-1	2	-4
CC(C)NC(=O)N(C)C[C@H]1Oc2c(NC(=O)Nc3ccc(F)cc3)cccc2C(=O)N([C@H](C)CO)C[C@H]1C	0	·	·	·	·	·
C/C(N)=C(/C#N)C(=O)CSc1nnc(C)n1-c1ccccc1	43*	-3	-1	9	-4	-31
O=C(CSCc1ccc(Cl)cc1)Nc1cccc(C(=O)Nc2ccccc2C(=O)O)c1	·	4	10*	3	-12	17
C=CCNCC(=O)N1N=C(c2ccc3ccccc3c2)CC1c1ccc(OC)cc1 (stereo unspecified)	43*	-7	-2	-75	22	-5
